Source: paper PMC5552238 (EBioMedicine, 2017)

Tested on: subcutaneous Hepa1-6 liver cancers
Assay: Subcutaneous Hepa1-6 liver cancers, 747 combined with low-dose sorafenib
Format: in vivo, mouse
Settings: sorafenib low dose 10 mg/kg
Summary of the method: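 Hepa1-6 cells (1.5 × 106) injected into right flank; mice randomized at ~0.5 cm tumors. Test compound given i.p. daily (0.5% HPMC/0.2% Tween), alone or with sorafenib 10 mg/kg intragastric. Volume = 1/2a × b². End-point paraffin sections stained for F4/80, Arg-1 and cleaved caspase-3 (primary overnight at 4 °C, HRP secondary 1 h at 37 °C, DAB). Sorted intratumoral CD8+ T cells analysed by qRT-PCR normalized to GAPDH/L32.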

CNC(=O)c1cc(Oc2ccc(NC(=O)Nc3ccc(Cl)c(C(F)(F)F)c3)cc2)ccn1 [sorafenib]
therapeutic effect on subcutaneous tumors: no efficacy
